This note sets out measurements from ChEMBL document CHEMBL3856209, “Novel pyrazolopyridine derivatives as potential angiogenesis inhibitors: Synthesis, biological evaluation and transcriptome-based mechanistic analysis” (Eur J Med Chem, 2016).

Format in all cases: functional, Homo sapiens
For experiment [1], the system named is HUVEC. Put plainly: Effect on TMEM154 gene expression in serum-starved HUVEC after 6 hrs by microarray analysis relative to control.
For experiment [2], the system named is HUVEC. Put plainly: Effect on ACAT2 gene expression in serum-starved HUVEC after 24 hrs by microarray analysis relative to control. The method in brief:
(§1)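 Serum-starved confluent HUVEC treated with 2 μM compound or DMSO in 2.5% FBS for 6 h or 24 h; RNA hybridized to Illumina Human-HT12 arrays. Data background-corrected, vst-transformed and rsn-normalized. Differential probes called by moderated paired t-test (limma) at p < 0.05 and log2 fold change >|0.5| vs DMSO.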

In experiment [3] the test system is HUVEC. Put plainly: Effect on EIF3CL gene expression in serum-starved HUVEC after 24 hrs by microarray analysis relative to control. A digest of the protocol: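 Confluent serum-starved HUVEC (primary, pooled from 3–5 donors, passage ≤4) treated with 2 μM compound or DMSO vehicle in 2.5% FBS for 6 h or 24 h. Total RNA hybridized to Illumina Human-HT12 arrays, background-corrected, vst-transformed and rsn-normalized. Differential expression versus DMSO by moderated paired t-test (p < 0.05, |log2 fold change| > 0.5).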

Experiment [4] concerns HUVEC. Put plainly: Effect on ITGB2 gene expression in serum-starved HUVEC after 6 hrs by microarray analysis relative to control.
Experiment [5] concerns HUVEC. Put plainly: Effect on TYMP gene expression in serum-starved HUVEC after 6 hrs by microarray analysis relative to control.
Experiment [6] relates to HUVEC. The experiment is described as follows: Effect on COL8A1 gene expression in serum-starved HUVEC after 6 hrs by microarray analysis relative to control. A digest of the protocol: (§2)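 Confluent, serum-starved HUVEC (pooled from 3–5 donors, passage ≤4) treated with 2 μM compound or vehicle with 2.5% FBS for 6 h or 24 h. Total RNA hybridized to Illumina Human-HT12 arrays. Data were background-corrected, vst-transformed and rsn-normalized. Hits called by moderated paired t-test versus DMSO-treated cells, p < 0.05 and log2 fold change >|0.5|.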

The test system of experiment [7] is HUVEC. The experiment is described as follows: Effect on GINS2 gene expression in serum-starved HUVEC after 6 hrs by microarray analysis relative to control. A digest of the protocol:
as §2

Experiment [8] deals with HUVEC. Put plainly: Effect on SPDL1 gene expression in serum-starved HUVEC after 6 hrs by microarray analysis relative to control.
For experiment [9], the system named is HUVEC. The experiment is described as follows: Effect on HECW2 gene expression in serum-starved HUVEC after 6 hrs by microarray analysis relative to control. A digest of the protocol: as §2
Experiment [10] concerns HUVEC. The experiment is described as follows: Effect on CD46 gene expression in serum-starved HUVEC after 6 hrs by microarray analysis relative to control. A digest of the protocol:
as §1

Experiment [11] concerns HUVEC. The experiment is described as follows: Effect on SLC30A7 gene expression in serum-starved HUVEC after 24 hrs by microarray analysis relative to control.
Experiment [12] deals with HUVEC. Put plainly: Effect on FILIP1L gene expression in serum-starved HUVEC after 6 hrs by microarray analysis relative to control. A digest of the protocol:
as §2

For experiment [13], the system named is HUVEC. Put plainly: Effect on PNISR gene expression in serum-starved HUVEC after 6 hrs by microarray analysis relative to control. A digest of the protocol: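 Serum-starved confluent HUVEC (pooled from 3–5 donors, passage ≤4) were treated with 2 μM compound or vehicle in 2.5% FBS for 6 h or 24 h, and total RNA was isolated. Hybridization was on Illumina Human-HT12. Data were processed with bgAdjust, vst and rsn normalization. Changes versus DMSO were called by moderated paired t-test at p < 0.05 and |log2 fold change| > 0.5.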

Consider `COc1ccc(Cn2nc(-c3ccccc3)c3cc(Nc4ccc(N5CCN(C)CC5)cc4)nc(N4CCN(C)CC4)c32)cc1`, for which the “fold change (FC)” value in [1] is recorded as 0.2897; in experiment [3] it was -0.1982; in experiment [4], 1.3289; in experiment [6], 0.2137; in [9], 0.4559; in experiment [10] it was 0.3593. Besides, the log2FC is 1.8135 in [2], 0.5089 in experiment [5], -0.1389 in experiment [7] and 0.1139 in [8].

For `COc1ccc(Cn2nc(-c3ccccc3)c3cc(Cl)nc(N4CCNCC4)c32)cc1`, the log2FC was 0.0778 in experiment [11], 0.5185 in [12] and 0.5127 in experiment [13].
